Screening data deposited in PubChem by several laboratories.
An excerpt weighted towards active compounds, which were near 4.8% of everything screened.
SUMO Mot1 rescue – inhibitors of SUMOylation pathway: yeast Mot1-301 growth rescue | growth rescue, % at 18.8 µM | 1% of 320,000 active | S. cerevisiae Mot1-301 growth rescue, ATP luminescence, 38.5C; percent above DMSO median, 100 means doubled;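 active = every valid replicate shows activation above 250% relative to neutral control wells; inactive = the rest, any valid replicate at or below 250%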;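 also: OY570 slx delta 5 strain wells were the positive control but not used for scaling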
CSC inhib – cancer stem cell inhibition. inhibition, % at 7.5 µM. cancer stem cell-like cells viability, luminescence. 1.1% of 300,000 active; in the data active = inhibition above about 75%; tested in HMLE shEcad cells
Efflux pump mplx – blocks antifungal efflux pumps in multiplex yeast assay; 0.44% of 330,000 active; inhibition, % at 10 µM; AID 485275; S. cerevisiae Candida pump triplex, Nile Red efflux;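 active = plate passing quality check with inhibition over a set limit, or well fluorescence over plate mean plus 4 SD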;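 also: Nile Red retained in pooled yeast measured as flow cytometry median fluorescence; 0% = buffer negative control and 100% = Enniatin B positive control; higher means more Nile Red kept so more efflux inhibition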
T cruzi repl – T. cruzi replication inhibition | T. cruzi beta-gal in NIH3T3, luminescence, 90 h | inhibition, % (concentration not given with the values) | 1.4% of 300,000 active;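 active = mean inhibition across valid replicates above about 55%, limit read from the data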;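 also: signal also drops with host cell toxicity which is not excluded here; 0% = plate median of DMSO wells and 100% = zero luminescence signal; higher percent means less beta-gal luminescence so fewer parasites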
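Test system: β-gal T. cruzi (Tulahuen C4) inside NIH/3T3 cells / Quantity: 5,000 cells/well / Measured by: luminescence from GalScreen with 0.05% NP40, read after 60 min / Medium: DMEM plus 2% FBS / Measure: parasite load inhibition, % / Reagent: Tulahuen C4 trypomastigotes, 5000/well / Schedule: co-culture of at least 90 h after 3 h attachment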
Beta apoptosis – beta cell apoptosis inhibition; INS-1E cytokine-induced death, ATP luminescence, 48 h; percent of positive-control rescue, neutral wells zero; protection from apoptosis, % (test concentration not listed); 0.8% of 300,000 active; AID 435005;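 active = Every replicate reaches about 75%, or at least half do and their mean reaches it too, limit read from the data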;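 also: 0% = cytokine-treated negative control wells and 100% = positive control rescue; higher means more ATP so stronger rescue from cytokine killing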
WT yeast gro inh – growth inhibition of WT yeast, mitochondrial fusion screen. inhibition, % at 10 µM. mitochondrial fusion phenotypic screen, WT strain. 2.1% of 190,000 active; in the data active = inhibition above about 58%; tested in S. cerevisiae
Starred values were filed as active, the others as inactive.

Results for CCOP(=O)(OCC)c1nc(-c2cccc3ccccc23)oc1NCc1ccc(OC)cc1 ?
SUMO Mot1 rescue: -15; CSC inhib: 11; Efflux pump mplx: 0; T cruzi repl: 57*; Beta apoptosis: 3; WT yeast gro inh: 17

How did Cc1ccc(C(=O)N/C(=C\c2ccc(-c3ccc(Cl)cc3)o2)C(=O)NCCCN(C)C)cc1 do in these assays?
SUMO Mot1 rescue: 31; CSC inhib: 6; Efflux pump mplx: 0; T cruzi repl: 56*; Beta apoptosis: 110*; WT yeast gro inh: 4

How did COc1ccc2nc(NC(=O)C3CCCN(S(=O)(=O)c4cccc5nonc45)C3)sc2c1 (configuration not stated) do in these assays?
SUMO Mot1 rescue: 43; CSC inhib: -7; Efflux pump mplx: 0; T cruzi repl: 26; Beta apoptosis: 12; WT yeast gro inh: 18

Results for CCOc1c(Cl)cc(CNc2ccc(N3CCCC3)cc2)cc1OC ?
T cruzi repl: 63*; WT yeast gro inh: 18

How did CCOc1cccc2sc(N(CCCN(C)C)C(=O)c3ccc(S(=O)(=O)N(C)c4ccccc4)cc3)nc12 do in these assays?
SUMO Mot1 rescue: -5; Efflux pump mplx: 0; T cruzi repl: 56*; Beta apoptosis: -13; WT yeast gro inh: 12

What do the screens show for `CCC1CC2CC(NC(C)=O)C1C2` (configuration not stated)?
SUMO Mot1 rescue: -20; CSC inhib: -11; Efflux pump mplx: 0; Beta apoptosis: 0; WT yeast gro inh: -8

Results for CC(=O)Oc1ccc(C(=O)Nc2ccc(C3(C#N)CCCC3)cc2)cc1 ?
SUMO Mot1 rescue: -17; CSC inhib: 96*; Efflux pump mplx: 0; T cruzi repl: 13; Beta apoptosis: -2

Results for CC(=O)OCCNc1cc(N2CCN(C)CC2)c2noc3c2c1C(=O)c1ccccc1-3 ?
WT yeast gro inh: 45

Results for C=CCn1c(C(C)(C)C)nc2ccccc21 ?
SUMO Mot1 rescue: 5; CSC inhib: 1; Efflux pump mplx: 0; T cruzi repl: -16; Beta apoptosis: -1; WT yeast gro inh: 10

What do the screens show for `O=C(NCc1cccnc1)c1ccc(-c2cc3ccccc3oc2=O)cc1`?
SUMO Mot1 rescue: 2; CSC inhib: 59; Efflux pump mplx: 0; T cruzi repl: -4; Beta apoptosis: 101*; WT yeast gro inh: -3

What do the screens show for `COc1cccc(/C=N/NC(=O)c2cc3c(OC)ccc(OC)c3[nH]2)c1O`?
SUMO Mot1 rescue: -7; CSC inhib: 103*; Efflux pump mplx: 0; T cruzi repl: 7; Beta apoptosis: 86*

How did Cc1cc(Nc2cccc(F)c2)nc(NCc2ccccc2)n1 do in these assays?
SUMO Mot1 rescue: 79; CSC inhib: 39; Efflux pump mplx: 1; T cruzi repl: 50; Beta apoptosis: 106*; WT yeast gro inh: 68

How did CCCNC(=O)[C@H]1N2C(=O)c3c(ccc(OC)c3OC)C2SC1(C)C (some centres not stated) do in these assays?
SUMO Mot1 rescue: -18; CSC inhib: -3; Efflux pump mplx: 0; T cruzi repl: -4; Beta apoptosis: -4

What do the screens show for `CN(C(=O)Nc1ccc(Cl)c(Cl)c1)c1ccccc1C(=O)O`?
SUMO Mot1 rescue: 136; CSC inhib: 20; Efflux pump mplx: 0; T cruzi repl: -11; Beta apoptosis: 4; WT yeast gro inh: 72*

How did O=C(Nc1cccc(N2C(=O)C=CC2=O)c1)c1cccs1 do in these assays?
SUMO Mot1 rescue: -12; CSC inhib: 11; Efflux pump mplx: 0; T cruzi repl: 61*; Beta apoptosis: 14

Results for O=C(NCc1cccnc1)c1ccc(-c2ccc(Cl)cc2)o1 ?
SUMO Mot1 rescue: -7; CSC inhib: 13; Efflux pump mplx: 0; T cruzi repl: 11; Beta apoptosis: -5; WT yeast gro inh: 4

Results for S=c1[nH]nc(-c2ccc(Cl)cc2)n1Cc1ccccc1 ?
SUMO Mot1 rescue: 172; CSC inhib: -4; Efflux pump mplx: 0; T cruzi repl: 3; Beta apoptosis: -5; WT yeast gro inh: 3

Results for O=C(Nc1ncc(S(=O)(=O)c2ccc([N+](=O)[O-])cc2)s1)c1ccc2ccccc2c1 ?
SUMO Mot1 rescue: -4; CSC inhib: inconclusive; Efflux pump mplx: 0; T cruzi repl: 55*; Beta apoptosis: 26; WT yeast gro inh: -2

Results for Cc1[nH]c2ccc(F)cc2c1CCN(Cc1cccnc1)C(=S)Nc1ccc(F)cc1 ?
SUMO Mot1 rescue: 4; CSC inhib: -1; Efflux pump mplx: 0; T cruzi repl: 61*; Beta apoptosis: -7; WT yeast gro inh: 5

How did COc1cc(OC)c(C(=O)CCCN2CCCC2)c(OC)c1 do in these assays?
SUMO Mot1 rescue: 258; CSC inhib: -4; Efflux pump mplx: 0; T cruzi repl: -13; WT yeast gro inh: -3

Results for O=S(=O)(c1cccc2nsnc12)N1CCN(C/C=C/c2ccccc2)CC1 ?
SUMO Mot1 rescue: 185; CSC inhib: -14; Efflux pump mplx: 0; T cruzi repl: 21; Beta apoptosis: 4; WT yeast gro inh: 24

What do the screens show for `Oc1ccc2ccccc2c1-c1sc(Nc2ccccc2)n[n+]1-c1ccc(F)cc1`?
SUMO Mot1 rescue: 2; CSC inhib: 6; Efflux pump mplx: 0; T cruzi repl: 12; Beta apoptosis: -7

How did c1ccc(-c2nc(SCc3nc4ccccc4[nH]3)c3oc4ccccc4c3n2)cc1 do in these assays?
SUMO Mot1 rescue: 8; Efflux pump mplx: 0; Beta apoptosis: 1

Results for Cc1ccc(C)c(Nc2c([N+](=O)[O-])cc(C(=O)N3CC(=O)Nc4ccccc43)cc2[N+](=O)[O-])c1 ?
SUMO Mot1 rescue: -16; CSC inhib: 7; Efflux pump mplx: 0; T cruzi repl: 66*; Beta apoptosis: 10; WT yeast gro inh: -5

Results for O=[N+]([O-])c1ccc(/C=N/Nc2nc(N3CCCCC3)nc(N3CCCCC3)n2)o1 ?
SUMO Mot1 rescue: -6; CSC inhib: -11; Efflux pump mplx: 0; T cruzi repl: 63*; Beta apoptosis: 47; WT yeast gro inh: 70*

How did CC(C)N(C(=O)CSc1nc2ccccc2n1-c1ccccc1)C(C)C do in these assays?
SUMO Mot1 rescue: -22; CSC inhib: 78*; Efflux pump mplx: 0; T cruzi repl: 22; Beta apoptosis: -5; WT yeast gro inh: -13

How did COc1ccc(CCNC(=O)COC(=O)CNS(=O)(=O)c2ccc(SC)c([N+](=O)[O-])c2)cc1 do in these assays?
SUMO Mot1 rescue: -10; Efflux pump mplx: 1; Beta apoptosis: 3

How did O=S(=O)(c1ccc(F)c(F)c1)N1CCN(c2ccccn2)CC1 do in these assays?
SUMO Mot1 rescue: -7; CSC inhib: -8; Efflux pump mplx: 0; T cruzi repl: -10; Beta apoptosis: 1

What do the screens show for `COCCCNC(=O)CN1C(=O)COc2ccc(S(=O)(=O)N3CCOCC3)cc21`?
Efflux pump mplx: 0; T cruzi repl: -18

Results for CCN(CC)S(=O)(=O)c1ccc(NN=C2CCN(C)CC2)c([N+](=O)[O-])c1 ?
SUMO Mot1 rescue: 67; CSC inhib: 47; Efflux pump mplx: 0; T cruzi repl: 58*; Beta apoptosis: -1; WT yeast gro inh: -2
